# Test results taken from publication PMC11827156 (Malaria Journal, 2025).
# Entries after “also recorded” stand apart in the source; their conditions may differ. Like-named read-outs stand apart in the source and are kept apart here.
# Legend:
# P. falciparum = settings: read-out: IC50, antimalarial activity; cited from earlier work
# P. falciparum 3D7 [1] = type: cell-based, Plasmodium falciparum
# [2] = test system: Plasmodium falciparum 3D7; experiment: Drug effects on erythrocytic cycle phases in synchronized cultures; type: cell-based; settings: for ring phase parasites at the 36 h time point / parasitaemia at the 36 h time point: 150 nM added 12 h after synchronization, n = 3; for ring phase parasites at the 36 h time point: % parasitaemia; for parasites developed into schizonts at the 24 h time point: added at 0 h, control 18%
# Method in brief: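 Sorbitol-synchronized P. falciparum 3D7 at 1% parasitaemia and 2% haematocrit received test compound (150 nM), chloroquine (150 nM) or 0.1% DMSO at 0, 12 or 24 h post-synchronization. Samples were taken at 12, 24, 36 and 48 h and stained for 30 min in HEPES-buffered Hank's with 1 µM Hoechst and […] thiazole orange. Flow cytometry gated rings, trophozoites and schizonts on DNA/RNA signal. Data are mean ± SD from one triplicate experiment.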
# [3] = test system: knockout parasites (PfSR25−); settings: cited from earlier work
# [4] = target: P. falciparum PfSR25− (serpentine receptor 25 knockout strain); experiment: Comparative IC50 screening, 3D7 versus serpentine receptor 25 knockout strain; type: cell-based, Plasmodium falciparum; settings: 72 h, 0.0019–2 µM, Student's t test
# Method in brief: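 Asynchronous 3D7 and PfSR25− cultures (37 °C, 90% N2/5% O2/5% CO2) at 0.3% parasitaemia and 2% haematocrit were exposed for 72 h to eleven final concentrations. Controls were 0.13% DMSO and chloroquine 0.2441–250 nM. Cells were stained with SYBR Green-I (1:10,000) plus MitoTracker Deep Red (50 nM) for 20 min at 37 °C and read by flow cytometry. Survival was taken relative to DMSO, in triplicate over three experiments. IC50 ± SEM came from dose–response curves.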
# P. falciparum Dd2 = settings: 2 µM; cited from earlier work
# P. falciparum 3D7 [5] = type: cell-based, Plasmodium falciparum; settings: 2.5 nM compound alone, 48 h
# P. falciparum 3D7 [6] = experiment: Competition of TCAMS compounds; type: cell-based, Plasmodium falciparum; settings: for effect on the increase in parasitaemia promoted by melatonin: 2.5 nM compound with 100 nM melatonin; for effect on the increase in parasitaemia promoted by melatonin / effect on the increase in parasitaemia promoted by serotonin: 48 h; for effect on the increase in parasitaemia promoted by serotonin: 2.5 nM compound with 250 nM serotonin; for classification on the serotonin/melatonin pathway in the parasite: from effects in presence and absence of serotonin or melatonin
# Method in brief: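 Asynchronous P. falciparum 3D7 cultures (1% parasitaemia, 2% haematocrit) were given 2.5 nM test compound with or without 250 nM serotonin or 100 nM melatonin. Incubation was 48 h at 37 °C under mixed gas, with a DMSO solvent control. Cells were stained with SYBR Green-I (1:10,000) and MitoTracker Deep Red (50 nM) for 20 min at 37 °C, then parasitaemia was read by flow cytometry. Survival is relative to solvent; triplicate, 3 independent experiments.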
# HEK293 cells = experiment: Cytotoxicity of the compounds in HEK293 cells; type: cell-based, human; settings: MTT, 72 h, 0.0019–2 µM; for CC50: read-out: CC50 nM HEK293
# Method in brief: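 HEK293 cells (passages 7–12, grown in DMEM with 10% FBS and penicillin/streptomycin at 37 °C, 5% CO₂) were trypsinized and seeded at 10^4 cells/well. They were exposed to test compound or DMSO vehicle for 72 h. MTT (5 mg/mL reagent) was then added for 3 h, and the formazan was dissolved in DMSO. Absorbance was read at 570 nm and dose–response curves were fitted. Each condition was run in triplicate in 3 independent experiments.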
# [7] = Plasmodium falciparum, 3D7, 72 h, read-out: IC50 (nM) 3D7, Table 1, asynchronous culture, 72 h, 0.0019–2 µM, ± standard error of the mean
# [8] = read-out: IC50 (nM) 3D7, Table 1, asynchronous culture, 72 h, 0.0019–2 µM, ± standard error of the mean
compound,measurement,setting,value
"CCCN(CCC)C1CCc2cccc(O)c2C1 (stereo not drawn) [8-OH-DPAT, 8-hydroxy-N-(di-n-propyl)-aminotetralin]",IC50,P. falciparum,0.4 µM
"CCN(CC)CCCC(C)Nc1ccnc2cc(Cl)ccc12 (stereo not drawn) [Chloroquine, reference compound]",IC50,P. falciparum 3D7 [1]; [7],11.3 ± 0.7 nM
same,ring phase parasites at the 36 h time point,[2],0.30 ± 0.17%
same,parasitaemia at the 36 h time point,[2],1.55 ± 0.87%
same,parasites developed into schizonts at the 24 h time point,[2],less than 0.5%
same,parasitaemia of knockout parasites (PfSR25−) versus wild-type (3D7),[3]; exposure for 24 h,significantly reduced parasitaemia compared with that of wild-type parasites (3D7)
"COc1cc2nccc(Nc3ccc(Oc4ccccc4)cc3)c2cc1OC.Cl [TCMDC-131917, Cl.COc1cc2nccc(Nc3ccc(Oc4ccccc4)cc3)c2cc1OC]",IC50,P. falciparum 3D7 [1]; [7],120 ± 19.4 nM
same,difference of IC50 between 3D7 and PfSR25−,[4],none of the compounds tested were significantly different between the two strains
"Cn1cnc(CCNC(=O)c2cccc(-c3cccc(-c4nc5cc(C(F)(F)F)ccc5[nH]4)c3)c2)c1 [TCMDC-132496, Cn1cnc(CCNC(= O)c2cccc(c2)-c2cccc(c2)-c2nc3cc(ccc3[nH]2)C(F)(F)F)c1]",IC50,P. falciparum 3D7 [1]; [8],1970 ± 116 nM
same,"inhibition of parasite development, strain Dd2",P. falciparum Dd2,≤ 50%
"Cc1ccc(NC(=O)Nc2ccc(Cl)c(C(F)(F)F)c2)cc1-c1ccc(C(=O)NCCN2CCOCC2)cc1 [TCMDC-133589, Cc1ccc(NC(= O)Nc2ccc(Cl)c(c2)C(F)(F)F)cc1-c1ccc(cc1)C(= O)NCCN1CCOCC1]",IC50,P. falciparum 3D7 [1]; [8],1360 ± 198 nM
same,"inhibition of parasite development, strain Dd2",P. falciparum Dd2,≤ 50%
"COc1cccc(CCNc2nc(NCc3ccccc3)c3cc(OC)c(OC)cc3n2)c1 [TCMDC-135267, COc1cccc(CCNc2nc(NCc3ccccc3)c3cc(OC)c(OC)cc3n2)c1]",IC50,P. falciparum 3D7 [1]; [7],389 ± 120 nM
same,effect on parasitaemia compared with the control,P. falciparum 3D7 [5],did not significantly affect parasitaemia compared with the control
same,effect on the increase in parasitaemia promoted by melatonin,P. falciparum 3D7 [6],able to inhibit the increase in parasitaemia partially; also recorded: effective in preventing the proliferative effects of melatonin
same,effect on the increase in parasitaemia promoted by serotonin,P. falciparum 3D7 [6],able to inhibit the increase in parasitaemia; also recorded: the most effective at inhibiting the proliferative effects of serotonin
same,classification on the serotonin/melatonin pathway in the parasite,P. falciparum 3D7 [6],potential full antagonists of the pathway
same,ring phase parasites at the 36 h time point,[2],0.44 ± 0.14%
same,parasitaemia at the 36 h time point,[2],1.18 ± 0.42%
same,parasites developed into schizonts at the 24 h time point,[2],less than 0.5%
same,effect on erythrocytic cycle progression,"[2]; synchronized cultures, added at 0, 12 or 24 h","prevents the progression from trophozoite to mature schizonts, but does not affect the ability of mature schizonts to egress and invade RBCs"
"CN1CCN(CCCCCNc2c3ccccc3nc3ccccc23)CC1.Cl [TCMDC-137541, Cl.CN1CCN(CCCCCNc2c3ccccc3nc3ccccc23)CC1]",IC50,P. falciparum 3D7 [1]; [7],165 ± 74.7 nM
same,"inhibition of parasite development, strain Dd2",P. falciparum Dd2,≤ 50%
"CCOc1cc(CC)ccc1C1CCN(CCCCNC(=O)c2ccc(NC(=O)c3ccc(Cl)cc3)cc2)CC1.Cl [TCMDC-138317, Cl.CCOc1cc(CC)ccc1C1CCN(CCCCNC(= O)c2ccc(NC(= O)c3ccc(Cl)cc3)cc2)CC1]",IC50,"P. falciparum 3D7 [1]; read-out: IC50 nM 3D7, Table 2",80.8 nM
same,IC50,P. falciparum 3D7 [1]; [8],80.8 ± 25.9 nM
same,cytotoxic activity in HEK293 cells,HEK293 cells,exhibited cytotoxic activity in HEK293 cells; also recorded: toxic to mammalian HEK293 cells
same,CC50,HEK293 cells,16.6 nM
"O=C(/C=C/c1ccc(Cl)c(Cl)c1)NC1CCC(CN2CCC(c3c[nH]c4ccc(O)cc34)CC2)CC1 (stereo not drawn) [TCMDC-139494, Oc1ccc2[nH]cc(C3CCN(CC4CCC(CC4)NC(= O)\C = C\c4ccc(Cl)c(Cl)c4)CC3)c2c1]",IC50,P. falciparum 3D7 [1]; [8],122 ± 21.1 nM
same,difference of IC50 between 3D7 and PfSR25−,[4],none of the compounds tested were significantly different between the two strains
"Cc1[nH]c2c(C)cccc2c1C1CCN(CCC2CCN(C(=O)/C=C/c3ccc(Cl)c(Cl)c3)CC2)CC1 [TCMDC-139803, Cc1[nH]c2c(C)cccc2c1C1CCN(CCC2CCN(CC2)C(= O)\C = C\c2ccc(Cl)c(Cl)c2)CC1]",IC50,P. falciparum 3D7 [1]; [8],91.9 ± 18.1 nM
same,effect on parasitaemia compared with the control,P. falciparum 3D7 [5],induced a significant increase in parasitaemia
same,effect on the increase in parasitaemia promoted by melatonin,P. falciparum 3D7 [6],able to inhibit the increase in parasitaemia partially
same,effect on the increase in parasitaemia promoted by serotonin,P. falciparum 3D7 [6],partially inhibited the increase in parasitaemia promoted by serotonin
same,difference of IC50 between 3D7 and PfSR25−,[4],none of the compounds tested were significantly different between the two strains
"O=C(/C=C/c1c(Cl)cccc1Cl)NC1CCC(CN2CCC(c3c[nH]c4ccccc34)CC2)CC1 (stereo not drawn) [TCMDC-139856, Clc1cccc(Cl)c1\C = C\C(= O)NC1CCC(CN2CCC(CC2)c2c[nH]c3ccccc23)CC1]",IC50,P. falciparum 3D7 [1]; [8],274 ± 31.9 nM
same,"inhibition of parasite development, strain Dd2",P. falciparum Dd2,≤ 50%
"O=C(/C=C/c1ccc(Cl)c(Cl)c1)N1CCC(CN2CCC(c3c[nH]c4cc(C(F)(F)F)ccc34)CC2)CC1 [TCMDC-139860, FC(F)(F)c1ccc2c(c[nH]c2c1)C1CCN(CC2CCN(CC2)C(= O)\C = C\c2ccc(Cl)c(Cl)c2)CC1]",IC50,P. falciparum 3D7 [1]; [8],65.1 ± 11.6 nM
same,effect on parasitaemia compared with the control,P. falciparum 3D7 [5],induced a significant increase in parasitaemia
same,effect on the increase in parasitaemia promoted by melatonin,P. falciparum 3D7 [6],able to inhibit the increase in parasitaemia partially
same,effect on the increase in parasitaemia promoted by serotonin,P. falciparum 3D7 [6],partially inhibited the increase in parasitaemia promoted by serotonin
same,difference of IC50 between 3D7 and PfSR25−,[4],none of the compounds tested were significantly different between the two strains
same,"inhibition of parasite development, strain Dd2",P. falciparum Dd2,≤ 50%
"CC(Cc1ccc(NC(=O)c2ccc(CNCCc3ccccc3)cc2)cc1)NCCc1cccc(Cl)c1.Cl (stereo not drawn) [TCMDC-139867, Cl.CC(Cc1ccc(NC(= O)c2ccc(CNCCc3ccccc3)cc2)cc1)NCCc1cccc(Cl)c1]",IC50,"P. falciparum 3D7 [1]; read-out: IC50 nM 3D7, Table 2",57.4 nM
same,IC50,P. falciparum 3D7 [1]; [8],57.4 ± 12.2 nM
same,cytotoxic activity in HEK293 cells,HEK293 cells,exhibited cytotoxic activity in HEK293 cells
same,CC50,HEK293 cells,1280 nM
same,difference of IC50 between 3D7 and PfSR25−,[4],none of the compounds tested were significantly different between the two strains
"Cc1[nH]c2ccc(O)cc2c1C1CCN(CC2CCN(C(=O)/C=C/c3ccc(Cl)c(Cl)c3)CC2)CC1 [TCMDC-140219, Cc1[nH]c2ccc(O)cc2c1C1CCN(CC2CCN(CC2)C(= O)\C = C\c2ccc(Cl)c(Cl)c2)CC1]",IC50,P. falciparum 3D7 [1]; [8],101 ± 22.9 nM
same,effect on parasitaemia compared with the control,P. falciparum 3D7 [5],did not significantly affect parasitaemia compared with the control
same,effect on the increase in parasitaemia promoted by melatonin,P. falciparum 3D7 [6],able to inhibit the increase in parasitaemia partially
same,effect on the increase in parasitaemia promoted by serotonin,P. falciparum 3D7 [6],able to inhibit the increase in parasitaemia
same,classification on the serotonin/melatonin pathway in the parasite,P. falciparum 3D7 [6],potential full antagonists of the pathway
"CC[C@H](NC(=O)c1c(CN2CCC(N3CCCCC3)CC2)c(-c2ccccc2)nc2cc(O)ccc12)c1ccccc1 [TCMDC-140381, CC[C@H](NC(= O)c1c(CN2CCC(CC2)N2CCCCC2)c(nc2cc(O)ccc12)-c1ccccc1)c1ccccc1]",reduction of P. falciparum parasitaemia by 50%,"P. falciparum 3D7 [1]; at the concentrations tested (0.0019–2 µM), 72 h",could not reduce P. falciparum parasitaemia by 50%
same,"inhibition of parasite development, strain Dd2",P. falciparum Dd2,≤ 50%
"O=C1Nc2cccc3c2C1(CCCCN1CCC(c2cc4ccncc4[nH]2)CC1)CCC3 (stereo not drawn) [TCMDC-141151, O = C1Nc2cccc3CCCC1(CCCCN1CCC(CC1)c1cc4ccncc4[nH]1)c23]",IC50,P. falciparum 3D7 [1]; [8],459 ± 33.8 nM
same,"inhibition of parasite development, strain Dd2",P. falciparum Dd2,≤ 50%
"O=c1c(NCCCN(Cc2ccc(F)cc2)c2ccccn2)c(NCc2ccncc2)c1=O [TCMDC-142310, Fc1ccc(CN(CCCNc2c(NCc3ccncc3)c(= O)c2 = O)c2ccccn2)cc1]",IC50,P. falciparum 3D7 [1]; [8],100 ± 23.6 nM
same,effect on parasitaemia compared with the control,P. falciparum 3D7 [5],induced a significant increase in parasitaemia
same,effect on the increase in parasitaemia promoted by melatonin,P. falciparum 3D7 [6],able to inhibit the increase in parasitaemia partially
same,effect on the increase in parasitaemia promoted by serotonin,P. falciparum 3D7 [6],able to inhibit the increase in parasitaemia
same,classification on the serotonin/melatonin pathway in the parasite,P. falciparum 3D7 [6],potential partial agonists of this pathway in the parasite
CCCCN(CCCC)CC(O)c1cc(Cl)cc2c1-c1ccc(Cl)cc1/C2=C/c1ccc(Cl)cc1 (stereo not drawn) [lumefantrine],susceptibility of PfSR25−,[3],increased susceptibility
Clc1ccc2c(N3CCN(CCCN4CCN(c5ccnc6cc(Cl)ccc56)CC4)CC3)ccnc2c1 [piperaquine],susceptibility of PfSR25−,[3],increased susceptibility
